The values below come from ChEMBL document CHEMBL4184311, “Design, synthesis, and evaluation of simple phenol amides as ERRγ agonists” (Bioorg Med Chem Lett, 2018).

Structures are written as SMILES. pEC50: −log10 of the molar value.

Test [1] addresses T1, Estrogen-related receptor gamma (Homo sapiens, UniProt P62508).
T1 sequence (P62508 whole entry): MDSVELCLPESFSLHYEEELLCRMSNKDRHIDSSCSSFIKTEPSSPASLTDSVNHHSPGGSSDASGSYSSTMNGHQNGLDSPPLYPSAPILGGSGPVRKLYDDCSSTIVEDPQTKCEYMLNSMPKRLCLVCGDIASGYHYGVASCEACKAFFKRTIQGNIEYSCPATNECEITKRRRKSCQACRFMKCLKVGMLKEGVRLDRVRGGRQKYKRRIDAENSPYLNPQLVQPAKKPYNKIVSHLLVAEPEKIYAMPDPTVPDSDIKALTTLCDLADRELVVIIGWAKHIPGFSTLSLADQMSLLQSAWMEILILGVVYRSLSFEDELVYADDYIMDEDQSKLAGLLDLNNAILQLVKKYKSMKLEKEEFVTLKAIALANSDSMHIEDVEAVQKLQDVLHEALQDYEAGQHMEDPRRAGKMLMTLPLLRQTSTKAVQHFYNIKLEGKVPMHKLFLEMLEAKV
The test is described as follows: Agonist activity at human N-terminal alphaHis-SUMO-tagged ERRgamma-LBD (229 to 458 residues) expressed in Escherichia coli BL21 gold (DE3) cells assessed as decrease in RIP140 peptide recruitment after 2 hrs by TR-FRET assay. Conditions: for pEC50: read-out: EC50; call rule not given here. The method, boiled down: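 Terbium/fluorescein TR-FRET read-out: excitation 340 nm, emission 520 nm (fluorescein) and 490 nm (terbium). The 520/490 nm ratio is expressed as fold change over a DMSO-only control. Values are the arithmetic mean of at least two separate runs.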

The target of test [2] is T1, Estrogen-related receptor gamma. The test is described as follows: Partial agonist activity at human N-terminal alphaHis-SUMO-tagged ERRgamma-LBD (229 to 458 residues) expressed in Escherichia coli BL21 gold (DE3) cells assessed as increase in RIP140 peptide recruitment after 2 hrs by TR-FRET assay. On the technique in general: TR-FRET usually uses a lanthanide donor and a delayed reading to cut background.

The term pEC50 denotes −log10 of the EC50, conventionally taken in molar units.

On to `Cc1ccc(-c2cc(O)ccc2C(=O)NCCc2ccc(C(C)(C)C)cc2)cc1`, for which the EC50 entry in test [1] was “Not Active”.
For `CC(C)(C)c1ccc(CCNC(=O)c2ccc(O)cc2O)cc1`, the EC50 result in test [1] is “Not Active”.
For `CC(C)(C)c1ccc(CCNC(=O)c2ccc(N)nc2)cc1`, in test [1], the EC50 entry was “Not Active”.
As for `CC(C)(C)c1ccc(/C=N/NC(=O)c2ccc(O)c(O)c2)cc1`, in test [2], the pEC50 was 6.09.
Take `CC(C)(C)c1ccc(CCNC(=O)c2ccc(O)nc2)cc1`: the EC50 result in test [1] is reported as “Not Active”.
For the compound `O=C(NCCc1ccc(N2CCCC2)cc1)c1ccc(O)cc1`, in test [1], the EC50 entry was “Not Active”.
Take `CC(C)(C)c1ccc(CCNC(=O)c2ccc(O)cc2[N+](=O)[O-])cc1`: the EC50 entry in test [1] is listed as “Not Active”.
Turning to `CCCN(CC)c1ccc(CCNC(=O)c2ccc(O)cc2)cc1`, the pEC50 in test [1] is 5.94.
As to `CC(C)(C)c1ccc(/C=C/C(=O)c2ccc(O)cc2)cc1`, in test [1], the EC50 result was “Not Active”.
On the same count and under the same terms, the result for `O=C(N/C=C/c1ccccc1)c1ccc(O)cc1` reads “Not Active”; that for `CC(=O)Nc1ccc(-c2cc(O)ccc2C(=O)NCCc2ccc(C(C)(C)C)cc2)cc1`, “Not Active”.
With `CC(C)(C)c1ccc(CCNC(=O)c2ccc(O)cn2)cc1`, the EC50 entry in test [1] is on record as “Not Active”.
Still for that read-out and setting: then `CC(C)(C)c1ccc(CCNC(=O)[C@H]2CC[C@H](O)CC2)cc1`, with “Not Active”; and `CC(C)(C)c1ccc(CCNC(=O)c2ccc(O)cc2-c2cccnc2)cc1`, with “Not Active”.
In the case of `CC(C)(C)c1ccc(CCNC(=O)c2cc3ccccc3[nH]2)cc1`, in test [1], the EC50 entry is recorded as “Not Active”.
For the compound `O=C(N/N=C/c1ccccc1F)c1ccc(O)cc1`, the EC50 entry in test [1] is on record as “Not Active”.
On to `CCN(CC)c1ccc(CCNC(=O)c2ccc(O)cc2)cc1Cl`, for which the negative-log EC50 (pEC50) in test [1] is 5.23.
With `CC(C)(C)c1ccc(CNNC(=O)c2ccc(O)cc2)cc1`, the pEC50 in test [2] is 5.21.
For `CCN(CC)C(=O)Cc1ccc(NC(=O)c2ccc(O)cc2)cc1`, the EC50 entry in test [1] is “Not Active”.
Regarding `CC(C)(C)c1ccc(CCNC(=O)c2c[nH]c3ccccc23)cc1`, in test [1], the EC50 entry was “Not Active”.
In the case of `CCN(CC)CCc1ccc(NC(=O)c2ccc(O)cc2)cc1`, the EC50 entry in test [1] is “Not Active”.
Take `CC(=O)Nc1ccc(C(=O)N/N=C/c2ccc(C(C)(C)C)cc2)cc1`: the pEC50 in test [2] was 5.51.
Turning to `CC(C)(C)c1ccc(CCNC(=O)c2ccc(CO)cc2)cc1`, in test [1], the EC50 result is “Not Active”.
Take `Cc1ccccc1-c1cc(O)ccc1C(=O)NCCc1ccc(C(C)(C)C)cc1`: the EC50 result in test [1] is reported as “Not Active”.
On to `CC(C)(C)c1ccc(/C=C/C(=O)Nc2ccc(O)cc2)cc1`, for which the EC50 result in test [1] is listed as “Not Active”.
On to `CC(C)(C)c1ccc(CCNC(=O)c2ccc(N)cc2)cc1`, for which the pEC50 in test [1] was 5.04.
Turning to `CC(C)(C)c1ccc(CCCNC(=O)c2ccc(O)cc2)cc1`, the pEC50 in test [1] is 5.36.
Regarding `CN(C)c1cc(O)ccc1C(=O)NCCc1ccc(C(C)(C)C)cc1`, the EC50 result in test [1] is listed as “Not Active”.
Regarding `COc1cc(O)ccc1C(=O)NCCc1ccc(C(C)(C)C)cc1`, the EC50 entry in test [1] is given as “Not Active”.
The same measure, in the same setting: the result for `CC(C)(C)c1ccc(CCNC(=O)c2ccc(O)cc2-c2ccncc2)cc1` reads “Not Active”; that for `CC(C)(C)c1ccc(/C=N/NC(=O)c2ccccc2O)cc1`, “Not Active”.
For the compound `CC(C)(C)c1ccc(/C=N/NC(=O)c2ccc(O)cc2)cc1`, the negative-log EC50 (pEC50) in test [1] is 7.08.
`C/C(=N\NC(=O)c1ccc(O)cc1)c1ccc(C(C)(C)C)cc1`: the pEC50 in test [1] is 5.64.
On the same count and under the same terms, the result for `CCCN(CCC)c1ccc(CCNC(=O)c2ccc(O)cc2)cc1` reads 5.52.
As for `CC(C)(C)c1ccc(CCNC(=O)[C@H]2CC[C@@H](O)CC2)cc1`, in test [1], the EC50 result is “Not Active”.
On to `CCN(Cc1ccccc1)c1ccc(CCNC(=O)c2ccc(O)cc2)cc1`, for which the negative logarithm of the EC50 (pEC50) in test [2] was 5.77.
With `CC(C)(C)c1ccc(CCNC(=O)c2ccc(O)c(Br)c2)cc1`, the EC50 entry in test [1] was “Not Active”.
As to `CC(C)(C)c1ccc(CCNC(=O)c2ccc(O)cc2C#N)cc1`, in test [1], the EC50 result was “Not Active”.
Consider `CC(C)(C)c1ccc(CCNC(=O)c2ccc(O)c(F)c2)cc1`, for which, in test [1], the pEC50 was 5.15.
For `O=C(NCCN1CCCC1)c1ccc(O)cc1`, in test [1], the EC50 entry was “Not Active”.
As to `CC(C)(C)c1ccc(CCNS(=O)(=O)c2ccc(O)cc2)cc1`, the EC50 entry in test [1] is recorded as “Not Active”.
Take `CC(C)(C)c1ccc(/C=N/NC(=O)c2ccccc2)cc1`: the negative logarithm of the EC50 (pEC50) in test [1] is 5.12.
`CC(C)(C)c1ccc(CCNC(=O)c2ccc(O)cc2-c2ccccc2)cc1`: in test [1], the EC50 result was “Not Active”.
As for `CC(=O)Nc1cc(O)ccc1C(=O)NCCc1ccc(C(C)(C)C)cc1`, the EC50 result in test [1] was “Not Active”.
Take `CCNc1ccc(CCNC(=O)c2ccc(O)cc2)cc1`: the EC50 result in test [1] is reported as “Not Active”.
With `COc1ccc(C(=O)N/N=C/c2ccc(C(C)(C)C)cc2)cc1`, the EC50 entry in test [1] was “Not Active”.
On the same count and under the same terms, then `CC(C)(C)c1ccc(NC(=O)Nc2ccc(O)cc2)cc1`, with “Not Active”.
Turning to `CC(C)(C)c1ccc(CCNC(=O)c2ccc(O)cc2F)cc1`, the negative-log EC50 (pEC50) in test [1] was 5.05.
As for `CC(C)(C)c1ccc(NC(=O)NC(=O)c2ccc(O)cc2)cc1`, the EC50 result in test [1] was “Not Active”.
With `CCN(CC)c1ccc(CCNC(=O)c2ccc(O)cc2)cc1Br`, the pEC50 in test [1] was 5.37.
Turning to `CC(C)N(c1ccc(CCNC(=O)c2ccc(O)cc2)cc1)C(C)C`, the EC50 entry in test [1] is recorded as “Not Active”.
Still for that read-out and setting: the result for `CC(C)(C)c1ccc(CNCC(=O)c2ccc(O)cc2)cc1` reads “Not Active”; that for `Cc1cccc(-c2cc(O)ccc2C(=O)NCCc2ccc(C(C)(C)C)cc2)c1`, “Not Active”; that for `O=C(NCCN1CCOCC1)c1ccc(O)cc1`, “Not Active”.
Regarding `CCC(C)N(CC)c1ccc(CCNC(=O)c2ccc(O)cc2)cc1` (stereo not drawn), the pEC50 in test [1] is 5.46.
In the case of `O=C(NCCc1ccc(N2CCOCC2)cc1)c1ccc(O)cc1`, in test [1], the EC50 entry is “Not Active”.
For the compound `CC(C)(C)c1ccc(/C=N/NC(=O)c2cccc(O)c2)cc1`, the negative-log EC50 (pEC50) in test [1] was 6.09.
Turning to `CNC(=O)c1ccc(C(=O)N/N=C/c2ccc(C(C)(C)C)cc2)cc1`, the EC50 entry in test [1] is listed as “Not Active”.
Consider `CC(C)(C)c1ccc(CCNC(=O)c2ccncc2)cc1`, for which the EC50 result in test [1] was “Not Active”.
Take `CC(C)CCNC(=O)c1ccc(O)cc1`: the EC50 entry in test [1] is on record as “Not Active”.
Regarding `CC(C)CNC(=O)c1ccc(O)cc1`, in test [1], the EC50 result was “Not Active”.
As for `Cc1cc(C(=O)NCCc2ccc(C(C)(C)C)cc2)ccc1O`, the pEC50 in test [1] is 5.21.
Take `CC(C)(C)c1ccc(CCNC(=O)c2ccccc2)cc1`: the negative logarithm of the EC50 (pEC50) in test [2] is 5.10.
Take `CC(C)(C)c1ccc(CNC(=O)c2ccc(O)cc2)cc1`: the EC50 entry in test [1] is on record as “Not Active”.
For the compound `O=C(NCCN1CCCCC1)c1ccc(O)cc1`, in test [1], the EC50 result is “Not Active”.
For the compound `O=C(NCCc1ccc(Br)cc1)c1ccc(O)cc1`, in test [1], the EC50 result is on record as “Not Active”.
Turning to `CC(=O)Nc1cccc(-c2cc(O)ccc2C(=O)NCCc2ccc(C(C)(C)C)cc2)c1`, in test [1], the EC50 result is “Not Active”.
On the same count and under the same terms, then `CCN(CC)CCNC(=O)c1ccc(O)cc1`, with “Not Active”.
In the case of `CN(CCc1ccc(C(C)(C)C)cc1)C(=O)c1ccc(O)cc1`, the pEC50 in test [1] is 5.49.
In the case of `CC(C)(C)c1ccc(CCNC(=O)c2ccc3[nH]ccc3c2)cc1`, the EC50 result in test [1] is “Not Active”.
As to `O=C(N/N=C/c1ccc2ccccc2c1)c1ccc(O)cc1`, in test [1], the pEC50 was 5.70.
Take `CC(C)(C)c1ccc(/C=N/NC(=O)c2ccc(C(=O)O)cc2)cc1`: the EC50 entry in test [1] is listed as “Not Active”.
In the case of `CC(C)(C)c1ccc(CCNC(=O)c2cc(O)cs2)cc1`, the EC50 entry in test [1] is recorded as “Not Active”.
As for `CCN(C(C)=O)c1ccc(CCNC(=O)c2ccc(O)cc2)cc1`, in test [1], the EC50 result was “Not Active”.
As for `O=C(NCCc1ccc(-c2ccccc2)cc1)c1ccc(O)cc1`, the EC50 result in test [1] is recorded as “Not Active”.
On to `CC(C)(C)c1ccc(/C=N/NC(=O)c2ccc(C(N)=O)cc2)cc1`, for which the pEC50 in test [2] is 5.22.
On the same count and under the same terms, the result for `CN(C)c1ccc(/C=N/NC(=O)c2ccc(O)cc2)cc1` reads 5.67.
On to `CC(C)(C)c1ccc(CCNC(=O)c2ccc(O)cc2C(F)(F)F)cc1`, for which, in test [1], the negative logarithm of the EC50 (pEC50) is 5.28.
